Data: ChEMBL document CHEMBL3792333, “The discovery of indole derivatives as novel hepatitis C virus inhibitors” (Eur J Med Chem, 2016)
Calls of active or inactive are those of the source. The rule behind the calls is not given here.

What was measured:
Hepatitis C virus [1] = experiment: Antiviral activity against Hepatitis C virus JFH-1 infected in human Huh7.5.1 cells measured 48 hrs post infection by luciferase reporter gene assay; assay type: functional, organism-based, Hepacivirus hominis; settings: JFH-1, Huh-7, 48 h
Method in brief: (§1)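 Huh7.5.1 cells were seeded and grown 24 h at 37 °C, 5% CO₂. They were then treated with serially diluted compound and infected with Renilla luciferase-linked HCV(JFH-1) reporter virus. Luminescence was read at 48 hpi, and EC₅₀ and CC₅₀ were derived from it. SI is CC₅₀/EC₅₀. Results are the mean of three independent experiments with SD.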

[2] = Selectivity index, ratio of CC50 for human Huh7.5.1 cells infected with Hepatitis C virus JFH-1 to EC50 for Hepatitis C virus JFH-1 infected in human Huh7.5.1 cells; assay type: toxicity, cell-based, Huh-7; settings: read-out: Ratio CC50/EC50; method in brief: as §1
[3] = Cytotoxicity against human Huh7.5.1 cells infected with Hepatitis C virus JFH-1 measured 48 hrs post infection by luciferase reporter gene assay; assay type: cell-based, Huh-7; method in brief: as §1
Hepatitis C virus [4] = experiment: Antiviral activity against Hepatitis C virus JFH-1 infected in human Huh7.5.1 cells assessed as inhibition of viral entry at 5 uM treated immediately after viral infection incubated for 24 hrs by luciferase reporter gene assay; assay type: functional, organism-based; settings: Hepacivirus hominis, Huh-7
Method in brief: (§2)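 Huh7.5.1 cells were seeded at 3×10⁴/well in 10% FBS-DMEM and grown overnight at 37 °C, 5% CO₂. Compound was added with 100 TCID₅₀ of HCV(JFH-1) Renilla luciferase reporter virus (0 h), or at -6 to 10 hpi. Cells were incubated 24 h at 37 °C, and luciferase activity was compared with 0.5% DMSO mock cultures.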

Hepatitis C virus [5] = experiment: Antiviral activity against Hepatitis C virus JFH-1 infected in human Huh7.5.1 cells assessed as inhibition of viral entry at 5 uM treated 2 to 6 hrs prior infection incubated for 24 hrs by luciferase reporter gene assay; assay type: functional, organism-based; settings: Hepacivirus hominis, Huh-7; method in brief: as §2
Hepatitis C virus [6] = experiment: Antiviral activity against Hepatitis C virus JFH-1 infected in human Huh7.5.1 cells assessed as inhibition of viral RNA replication at 5 uM treated 2 to 10 hrs post infection incubated for 24 hrs by luciferase reporter gene assay; assay type: functional, organism-based; settings: Hepacivirus hominis, Huh-7; method in brief: as §2
Hepatitis C virus [7] = experiment: Antiviral activity against Hepatitis C virus JFH-1 infected in human Huh7.5.1 cells assessed as inhibition of viral entry at 5 uM treated 1 hr post infection incubated for 24 hrs by luciferase reporter gene assay; assay type: functional, organism-based; settings: Hepacivirus hominis, Huh-7; method in brief: as §2
Hepatitis C virus [8] = experiment: Antiviral activity against Hepatitis C virus JFH-1 infected in human Huh7.5.1 cells assessed as inhibition of viral entry at 2 uM treated immediately after viral infection incubated for 24 hrs by luciferase reporter gene assay; assay type: functional, organism-based; settings: Hepacivirus hominis, Huh-7; method in brief: as §2
Hepatitis C virus [9] = experiment: Antiviral activity against Hepatitis C virus JFH-1 infected in human Huh7.5.1 cells assessed as inhibition of viral entry at 2 uM treated 2 to 6 hrs prior infection incubated for 24 hrs by luciferase reporter gene assay; assay type: functional, organism-based; settings: Hepacivirus hominis, Huh-7; method in brief: as §2
Hepatitis C virus [10] = experiment: Antiviral activity against Hepatitis C virus JFH-1 infected in human Huh7.5.1 cells assessed as inhibition of viral entry at 2 uM treated 1 hr post infection incubated for 24 hrs by luciferase reporter gene assay; assay type: functional, organism-based; settings: Hepacivirus hominis, Huh-7; method in brief: as §2
Hepatitis C virus [11] = experiment: Antiviral activity against Hepatitis C virus JFH-1 infected in human Huh7.5.1 cells assessed as inhibition of viral RNA replication at 2 uM treated 2 to 10 hrs post infection incubated for 24 hrs by luciferase reporter gene assay; assay type: functional, organism-based; settings: Hepacivirus hominis, Huh-7; method in brief: as §2

Row | Structure (SMILES) | EC50 (Hepatitis C virus [1]) [µM] | selectivity ratio [2] | CC50 at 48 h [3] [µM] | further results
1 | CC1=NN(c2ccccc2F)C(=O)/C1=C/c1cn(CC(O)CNCCCN2CCOCC2)c2ccccc12 (racemic) | 2.79 | 12.3 | 34.2 | 
2 | CC1=NN(c2ccccc2)C(=O)/C1=C/c1cn(CC(O)CNCCN2CCOCC2)c2ccccc12 (racemic) | 5.46 | 7.76 | 42.4 | 
3 | CC1=NN(c2cccc(F)c2)C(=O)/C1=C/c1cn(CC2CO2)c2ccccc12 (centres undefined) | 2.65 | 9.67 | 25.6 | 
4 | CC1=NN(c2ccc(F)cc2)C(=O)/C1=C/c1cn(CC2CO2)c2ccccc12 (centres undefined) | 3.24 | > 15.4 | > 50 | 
5 | CC1=NN(c2ccccc2)C(=O)/C1=C/c1cn(CC(O)CN2CCOCC2)c2ccccc12 (racemic) | 21.9 | > 2.29 | > 50 | 
6 | CC1=NN(c2ccccc2)C(=O)/C1=C/c1cn(CC2CC2)c2ccccc12 | 21.5 | > 2.32 | > 50 | 
7 | CCCCN(CCCC)CC(O)Cn1cc(/C=C2/C(=O)N(c3ccccc3)N=C2C)c2ccccc21 (racemic) | > 50 |  | > 50 | 
8 | CCCCNCC(O)Cn1cc(/C=C2/C(=O)N(c3ccccc3)N=C2C)c2ccccc21 (racemic) | > 50 |  | > 50 | 
9 | COc1ccc(N2N=C(C)/C(=C\c3cn(CC(O)CNCCCN4CCOCC4)c4ccccc34)C2=O)cc1 (racemic) | 2.05 | 7.53 | 15.4 | 
10 | CC1=NN(c2ccccc2)C(=O)/C1=C/c1cn(CC(O)CNCCCN2CCOCC2)c2ccccc12 (racemic) | 2.04 | 17.6 | 35.8 | 
11 | CC1=NN(c2ccc(F)cc2)C(=O)/C1=C/c1cn(C[C@@H](O)CNCCCN2CCOCC2)c2ccccc12 | 7.12 | 4.86 | 34.6 | 
12 | CC1=NN(c2ccccc2)C(=O)/C1=C/c1cn(CC(O)CNCc2ccccc2)c2ccccc12 (racemic) | > 50 |  | > 50 | 
13 | CC1=NN(c2ccc(Cl)cc2)C(=O)/C1=C/c1cn(CC(O)CNCCCN2CCOCC2)c2ccccc12 (racemic) | 3.42 | 5.12 | 17.5 | 
14 | CC1=NN(c2ccccc2)C(=O)/C1=C/c1cn(C)c2ccccc12 | 21.2 | > 2.36 | > 50 | 
15 | CC1=NN(c2cccc(F)c2)C(=O)/C1=C/c1cn(C[C@H](O)CNCCCN2CCOCC2)c2ccccc12 | 0.74 | 42 | 31.1 | 
16 | CC1=NN(c2ccc(F)cc2)C(=O)/C1=C/c1cn(C[C@H](O)CNCCCN2CCOCC2)c2ccccc12 | 0.72 | > 69.4 | > 50 | 
17 | CC1=NN(c2ccccc2F)C(=O)/C1=C/c1cn(CC2CO2)c2ccccc12 (centres undefined) | 5.11 | 5.95 | 30.4 | 
18 | CC1=NN(c2ccc(Cl)cc2)C(=O)/C1=C/c1cn(CC2CO2)c2ccccc12 (centres undefined) | 6.82 | 5.17 | 35.3 | 

Row | Structure (SMILES) | EC50 (Hepatitis C virus [1]) [µM] | selectivity ratio [2] | CC50 at 48 h [3] [µM] | further results
19 | CC1=NN(c2ccccc2)C(=O)/C1=C/c1cn(CC(O)CNCCCCN2CCOCC2)c2ccccc12 (racemic) | 2.03 | 4 | 8.13 | 
20 | CC1=NN(c2ccc(C)cc2)C(=O)/C1=C/c1cn(CC(O)CNCCCN2CCOCC2)c2ccccc12 (racemic) | 1.83 | 19.8 | 36.2 | 
21 | CC1=NN(c2cccc(F)c2)C(=O)/C1=C/c1cn(CC(O)CNCCCN2CCOCC2)c2ccccc12 (racemic) | 0.92 | 23.3 | 21.5 | 
22 | CC1=NN(c2ccc(C(F)(F)F)cc2)C(=O)/C1=C/c1cn(CC2CO2)c2ccccc12 (centres undefined) | 7.86 | 5.14 | 40.4 | 
23 | CC1=NN(c2ccccc2)C(=O)/C1=C/c1cn(C[C@@H](O)CNCCCN2CCOCC2)c2ccccc12 | 8.06 | 2.67 | 21.5 | 
24 | CC1=NN(c2ccc(C(F)(F)F)cc2)C(=O)/C1=C/c1cn(CC(O)CNCCCN2CCOCC2)c2ccccc12 (racemic) | 4.63 | 2.44 | 11.3 | 
25 | CC1=NN(c2cccc(F)c2)C(=O)/C1=C/c1cn(C[C@@H](O)CNCCCN2CCOCC2)c2ccccc12 | 5.87 | 3.97 | 23.3 | 
26 | CC1=NN(c2cccc(C(F)(F)F)c2)C(=O)/C1=C/c1cn(CC2CO2)c2ccccc12 (centres undefined) | 5.94 | 4.23 | 25.1 | 
27 | CC1=NN(c2cccc(C(F)(F)F)c2)C(=O)/C1=C/c1cn(CC(O)CNCCCN2CCOCC2)c2ccccc12 (racemic) | 2.08 | 8.57 | 17.8 | 
28 | CC1=NN(c2ccccc2)C(=O)/C1=C/c1cn(C[C@H](O)CNCCCN2CCOCC2)c2ccccc12 | 1.25 | > 40 | > 50 | 
29 | CC1=NN(c2ccccc2)C(=O)/C1=C/c1c[nH]c2ccccc12 | 24.5 | > 2.03 | > 50 | 
30 | COc1ccc(N2N=C(C)/C(=C\c3cn(CC4CO4)c4ccccc34)C2=O)cc1 (centres undefined) | 2.06 | 5.76 | 11.9 | 
31 | CC1=NN(C)C(=O)/C1=C/c1cn(CC2CO2)c2ccccc12 (centres undefined) | > 50 |  | > 50 | 
32 | CC1=NN(c2ccccc2)C(=O)/C1=C/c1cn(CC2CO2)c2ccccc12 (centres undefined) | 5.78 | 8.02 | 46.3 | inhibition (Hepatitis C virus [4]): Active; inhibition (Hepatitis C virus [5]): Active; inhibition (Hepatitis C virus [6]): inactive; inhibition (Hepatitis C virus [7]): Active
33 | CC1=NN(c2ccccc2)C(=O)/C1=C/c1cn(Cc2ccccc2)c2ccccc12 | 17.4 | > 2.88 | > 50 | 
34 | CC1=NN(c2ccc(F)cc2)C(=O)/C1=C/c1cn(CC(O)CNCCCN2CCOCC2)c2ccccc12 (racemic) | 1.02 | 45.6 | 46.5 | inhibition (Hepatitis C virus [8]): Active; inhibition (Hepatitis C virus [9]): Active; inhibition (Hepatitis C virus [10]): Active; inhibition (Hepatitis C virus [11]): inactive
35 | CC1=NN(c2ccc(C)cc2)C(=O)/C1=C/c1cn(CC2CO2)c2ccccc12 (centres undefined) | 3.06 | 4.24 | 13.2 | 
